The full list was thinned out, with hits kept by preference.
PTEN del growth = PTEN-deleted cell growth suppression. viability, % at 10 µM. actives 1.2% (n = 140,000). HCT116 PTEN-null viability, CellTiter-Glo, 60 h; hits give low values;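 active means viability at or below a set limit, 4 SD under the median of all tested compounds, cut at about 3.7% in these data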;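 further: PTEN knockout HCT116 line with beta catenin targeted HCT116 as companion control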
Pyk2 oligo antag = Pyk2 (human) oligomerization antagonism. Q14289. actives 0.83% (n = 99,000). AID 1347419. Q293 cells, Pyk2 FERM NanoBiT luminescence; hits give low values. z-score (the deposit names both 25 µM and 10 µM);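 active means Z-score of -3 or lower, scaled per plate to the spread of control and sample wells; inactive means z-score above -3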;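 further: negative z-score means lost luminescence so less FERM oligomerization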
Target sequence (Q14289 whole entry, looked up): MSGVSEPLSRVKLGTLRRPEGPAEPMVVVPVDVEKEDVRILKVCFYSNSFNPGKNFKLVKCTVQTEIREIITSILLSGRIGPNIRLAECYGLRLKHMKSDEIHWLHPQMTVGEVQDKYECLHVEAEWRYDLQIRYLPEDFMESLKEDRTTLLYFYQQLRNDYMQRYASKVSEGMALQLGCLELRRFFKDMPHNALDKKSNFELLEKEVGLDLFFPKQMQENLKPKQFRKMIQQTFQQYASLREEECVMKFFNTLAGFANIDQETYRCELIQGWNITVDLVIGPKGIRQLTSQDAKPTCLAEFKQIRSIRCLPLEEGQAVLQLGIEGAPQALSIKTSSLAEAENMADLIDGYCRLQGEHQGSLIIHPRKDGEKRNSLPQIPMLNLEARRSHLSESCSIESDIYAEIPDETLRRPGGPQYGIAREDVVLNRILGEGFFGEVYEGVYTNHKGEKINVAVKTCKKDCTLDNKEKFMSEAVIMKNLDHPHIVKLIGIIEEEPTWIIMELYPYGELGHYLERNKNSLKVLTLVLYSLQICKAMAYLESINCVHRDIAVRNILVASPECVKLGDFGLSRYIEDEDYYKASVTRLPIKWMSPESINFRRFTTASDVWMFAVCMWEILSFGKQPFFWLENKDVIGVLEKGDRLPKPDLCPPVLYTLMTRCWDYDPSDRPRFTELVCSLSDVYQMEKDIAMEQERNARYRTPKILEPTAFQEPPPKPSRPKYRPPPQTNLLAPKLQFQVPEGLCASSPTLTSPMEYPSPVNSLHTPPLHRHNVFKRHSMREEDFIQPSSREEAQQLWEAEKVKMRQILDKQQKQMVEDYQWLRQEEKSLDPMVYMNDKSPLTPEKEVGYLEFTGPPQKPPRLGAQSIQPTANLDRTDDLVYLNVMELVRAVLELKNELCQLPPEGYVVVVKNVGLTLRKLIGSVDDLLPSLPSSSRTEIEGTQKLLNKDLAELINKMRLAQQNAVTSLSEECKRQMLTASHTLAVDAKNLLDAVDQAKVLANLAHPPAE
bCat KO growth = beta-catenin-lacking colon tumor cell growth suppression. actives 1.5% (n = 140,000). HCT116 beta-catenin knockout viability, CellTiter-Glo, 60 h; hits give low values. AID 818. viability, % at 10 µM;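 active means viability at or under a set limit, the compound median less 4 SD, cut at about 6% in these data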;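 further: 0% = Hyamine 1622 control at 20 µM and 100% = untreated cell control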
H69AR growth 86K = growth inhibitors of human H69AR lung tumor cells | H69AR lung tumor viability, ATP luminescence, 72 h; hits give low values | viability, % at 10 µM | actives 6% (n = 85,000);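 active means viability at or below 40%; inactive means viability above 40%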;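 further: multidrug resistant small cell line overexpressing MRP-1 efflux transporter; 100% = mean luminescence of untreated control wells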
Lung fibro prol = blocks proliferation of human lung fibroblasts | actives 1.1% (n = 85,000) | viability, % at 10 µM | AID 719 | LL 47 human lung fibroblast viability, ATP luminescence; hits give low values;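 active means viability at or below 50% in the single dose screen; inactive means viability above 50%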;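 further: compound exposure lasted 72 h before the ATP readout; 100% = median luminescence of untreated cell-only wells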
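Assay system: human lung fibroblast line LL 47, low passage. Input: 1,150 fibroblasts seeded per well. Times: overnight cell rest, 72 h compound treatment at 37 °C. Evaluation: % viability of median cell-only signal. Technique: luminescent ATP detection, CellTiter-Glo. Control set: cell-only wells, no compound.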
HUVEC inhibit = blocks proliferation of human endothelial cells; actives 1.1% (n = 86,000); viability, % at 10 µM (by protocol); HUVEC proliferation, CellTiter-Glo luminescence, 72 h; hits give low values;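 active means viability at or below 30%; inactive means viability above 30%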;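 further: 100% = median luminescence of DMSO-only cell control wells on each plate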
* marks the source's active call; other numbers are inactive results; . = no result shown.

SMILES | PTEN del growth | Pyk2 oligo antag | bCat KO growth | H69AR growth 86K | Lung fibro prol | HUVEC inhibit
CCOC(=O)CSC1=C(C#N)C(c2ccccc2OC)CC(=O)N1 (stereo not drawn) | 35 | . | 31 | 25* | 76 | 66
COc1ccc(C2NCCc3c2[nH]c2ccccc32)cc1CSc1nc2ccccc2s1 (stereo not drawn) | 1.3* | . | 1.4* | . | . | .
CC1=CC(C)(C)Nc2ccc(C)cc21 | 90 | -0.27 | 93 | 95 | 101 | 97
Cc1ccc(S(=O)(=O)c2cc3c(=O)n4cccc(C)c4nc3n(CC3CCCO3)c2=N)cc1 (stereo not drawn) | . | . | . | 40* | 94 | 79
Cc1coc2c(C)c3oc(=O)c4c(c3cc12)CCCC4 | . | -0.39 | . | 21* | 94 | 86
Cc1cccc(OCc2n[nH]c(=S)n2C2CCCCC2)c1 | 77 | -0.81 | 82 | 22* | 84 | 64
CCOC(=O)N1CCN(C(=O)c2ccc3c(=O)n(CCC4=CCCCC4)c(=O)[nH]c3c2)CC1 | 87 | -0.01 | 82 | 39* | 89 | 85
Cc1c(Cl)cccc1N/C(SCC(=O)N1CCCCCC1)=C(/C#N)c1nc2ccccc2s1 | 1.6* | -0.89 | 1.7* | . | . | .
COc1ccc(O)c(-c2[nH]ncc2C(=O)c2ccccc2C)c1 | 98 | -2.2 | 103 | 93 | 99 | 102
CCCCNc1ncnc2c1cnn2-c1ccc(C)cc1C | 98 | . | 88 | 37* | 92 | 97
CCCCNC(=O)CSc1nc2ccccc2c(=O)n1Cc1ccc2c(c1)OCO2 | 77 | -0.12 | 67 | 76 | 74 | 48
Cc1cc(C(=O)c2ccc(C(C)(C)C)cc2)c(NC(=O)CCl)s1 | 1.3* | . | 1.1* | . | . | .
Cc1cc(C)c2c(n1)nn1c(NCCCN3CCOCC3)cc(C)nc21 | . | 0.25 | . | 84 | 95 | 92
Cn1cnc2cc(NS(=O)(=O)c3ccc(Br)cc3)ccc21 | 61 | 0.88 | 67 | 39* | 85 | 98
Cc1c2ccccc2nc2c(F)c(NCCO)c(F)c(F)c12 | 68 | 0.46 | 56 | . | . | .
O=C(O)CN(CC(=O)O)CC(=O)O | . | . | . | 99 | 90 | 100
O=S(=O)(NNc1ccc(Cl)nn1)c1ccc(F)cc1 | 87 | . | 78 | . | . | .
Cc1nn(-c2ccc(F)cc2)c2nc(N)c(C#N)c(-c3cccs3)c12 | 91 | -2.7 | 94 | 59 | 83 | 96
Cc1csc(NC(=O)CSc2nnc(NC(=O)COc3ccc(Cl)cc3)s2)n1 | 84 | . | 98 | . | . | .
CN1C=CC2=C(C#N)C(N)C(C#N)(C#N)C(c3ccccc3)C2C1 (stereo not drawn) | 89 | -3.7* | 84 | 77 | 85 | 78
CC(NC(=O)/C=C/c1cnc2ccccc2n1)C12CC3CC(CC(C3)C1)C2 (stereo not drawn) | 50 | . | 55 | . | . | .
O=C(c1nn2c(C(F)(F)F)cc(-c3ccco3)nc2c1Br)N1CCCc2ccccc21 | 80 | -0.36 | 66 | 39* | 46* | 65
Cn1c(C(=O)N2CCN(c3ccc(Cl)cc3)CC2)cc2c(=O)[nH]c3ccccc3c21 | 45 | -0.45 | 23 | 34* | 102 | 74
O=C(Nc1ccccc1N1CCOCC1)C1CCN(S(=O)(=O)c2ccc(F)cc2)CC1 | 98 | -0.49 | 93 | . | . | .
Cc1ccc2nc(N(CCCN(C)C)C(=O)CCc3ccccc3)sc2c1 | 1.5* | . | 2.4* | . | . | .
SMILES | PTEN del growth | Pyk2 oligo antag | bCat KO growth | H69AR growth 86K | Lung fibro prol | HUVEC inhibit
CCCCN(CC)S(=O)(=O)c1ccc(C(=O)N=c2sc3cc(NC(C)=O)ccc3n2C)cc1 | 0.7* | 0.68 | 0.6* | . | . | .
O=C(Cn1cnc2sc(-c3ccccc3)cc2c1=O)NCc1ccccc1 | 2.2* | 2.6 | 2.1* | 22* | 65 | 51
CCCSc1nc2c(cnn2-c2ccccc2)c(=O)[nH]1 | 103 | . | 107 | 106 | 93 | 73
O=C(NCC(c1cccnc1)N1CCN(c2ccccc2F)CC1)OCc1ccccc1 (stereo not drawn) | 68 | -3.1* | 56 | 87 | 100 | 98
COc1ccccc1NC(=O)Cn1cnc2sc(C)c(S(=O)(=O)N3CCCCC3)c2c1=O | 90 | . | 96 | 100 | 110 | 106
COc1cccc(NC(=O)CSC2=C(C#N)C(c3ccco3)C3=C(CCCC3=O)N2)c1 (stereo not drawn) | 23 | -0.55 | 17 | 50 | 84 | 80
COC(=O)/C(=C\Nc1ccc(OC)cc1)NC(=O)c1ccc(Cl)cc1Cl | 77 | 0.27 | 65 | 36* | 88 | 75
CC(=O)Nc1ccc(NC(=O)c2ccco2)cc1 | 89 | 0.3 | 80 | 96 | 105 | 101
CC1=C(C(=O)OCC(C)C)C(c2cccs2)NC(=S)N1 (stereo not drawn) | 82 | . | 83 | . | . | .
COc1ccc2nc(SCC(=O)Nc3ccc(S(=O)(=O)N4CCCC4)cc3)c(C#N)cc2c1 | 78 | -1.9 | 73 | 6.0* | 100 | 91
Cn1c(=O)c2c(ncn2CC(O)CO)n(C)c1=O (stereo not drawn) | 96 | . | 102 | 97 | 89 | 98
CCCC(=O)Nc1ccccc1Sc1ncnc2scc(-c3ccccc3)c12 | 84 | . | 96 | . | . | .
O=C(Nc1ccc2c(c1)CCC2)c1cnn2c1NC(c1ccco1)CC2C(F)(F)F (stereo not drawn) | 69 | 0.31 | 75 | 30* | 37* | 55
O=C(NC(NC(=S)Nc1c(Cl)cc(Cl)cc1Cl)C(Cl)(Cl)Cl)OCc1ccccc1 (stereo not drawn) | 5 | . | 5.9* | . | . | .
CCOc1ccc2nc(NS(=O)(=O)c3ccc(NC(C)=O)cc3)sc2c1 | 95 | 0.17 | 95 | 101 | 106 | 96
O=C(CN1CCC(NC(=O)c2ccccc2F)CC1)NCc1ccc(F)cc1 | 87 | -0.13 | 91 | 3.2* | 102 | 89
CCN(CC)c1ccc(N=Cc2ccc([N+](=O)[O-])o2)cc1 | 1.9* | . | 4.7* | . | . | .
Cc1cc(C)cc(C(=O)O/N=C(\N)c2ccc(Br)cc2)c1 | 91 | 0.36 | 78 | 34* | 82 | 67
COc1ccc(-c2nc(C(N)=O)c3[nH]c(=O)n(-c4cccc(Cl)c4)c3n2)cc1OC | 2.3* | -1.4 | 7 | 2.1* | 7.5* | 32
COc1cc(NC(=O)Cn2nc(C(F)(F)F)c3c2CCCC3)cc(OC)c1OC | 79 | -0.16 | 81 | 83 | 99 | 96
COC(=O)CCC/C=C1\SC[C@@H](NC(=O)c2ccccc2)C1NC(C)=O (stereo partly drawn) | 101 | . | 96 | . | . | .
COc1ccc(C2=CC(=O)OC(C)(c3ccccc3)O2)cc1 (stereo not drawn) | 64 | . | 71 | . | . | .
Cc1ccc(NS(=O)(=O)c2ccc(Cl)c(C(=O)Nc3ccccc3-c3nc4ccccc4[nH]3)c2)cc1C | 9 | . | 14 | . | . | .
CC(=O)c1c(C)[nH]c(C(=O)CSc2nnc(-c3ccco3)n2Cc2ccccc2)c1C | 55 | -1.1 | 54 | 39* | 91 | 79
CCOC(=O)Cn1c2ccccc2c2nc3ccccc3nc21 | 44 | -0.42 | 21 | 6.1* | 96 | 107
O=C(O)CCCCCN1C(=O)/C(=C\c2ccncc2)SC1=S | 35 | . | 32 | . | . | .
